# Data published in ChEMBL document CHEMBL3603828, “Imine/amide-imidazole conjugates derived from 5-amino-4-cyano-N1-substituted benzyl imidazole: Microwave-assisted synthesis and anticancer activity via selective topoisomerase-II-α inhibition” (Bioorg Med Chem, 2015).
# Activity calls are given as the source filed them. The calls are words filed in the database; no cut-off is given here.
# Columns and labels:
# A549 [1] = assay: Antiproliferative activity against human A549 cells by MTT assay; assay type: functional, cell-based
# Method in brief: (§1)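 Cells from NCCS were grown in DMEM with 10% FBS and antibiotics at 37 °C under 5% CO₂. They were seeded at 8000 cells/well after trypan blue counting. Compounds were made up as 100 mM DMSO stocks and diluted in serum-free DMEM. MTT was added and cells were held 4 h at room temperature in the dark. Formazan was dissolved in DMSO and read at 570 nm. Values are averages of three independent experiments, each run in triplicate.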
# HepG2 [2] = assay: Antiproliferative activity against human HepG2 cells by MTT assay; assay type: functional, cell-based; method in brief: as §1
# [3] = Antiproliferative activity against human H460 cells by MTT assay; assay type: functional, cell-based; conditions: NCI-H460; method in brief: as §1
# PBMC = assay: Cytotoxic activity against human PBMC by MTT assay; assay type: cell-based
# Method in brief: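 Human peripheral blood mononuclear cells served as the normal control in an MTT read-out. Formazan was formed over 4 h at room temperature in the dark, dissolved in DMSO and read at 570 nm. Results are mean SD of three independent experiments.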
# HepG2 [4] = assay: Induction of mitochondrial membrane depolarization in human HepG2 cells at 1 to 25 uM incubated for 24 hrs by JC1 staining based assay; assay type: functional, cell-based
# Method in brief: (§2)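 Cells were seeded at 8000 per well and treated for 24 h. JC-1 dye was added directly to the medium for 30 min at 37 °C, then excess dye was washed off with PBS. Membrane potential was read as the OD590/OD527 ratio.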
# A549 [5] = assay: Induction of mitochondrial membrane depolarization in human A549 cells at 1 to 25 uM incubated for 24 hrs by JC1 staining based assay; assay type: functional, cell-based; method in brief: as §2
# [6] = target: T1, DNA topoisomerase 2-alpha (Homo sapiens, UniProt P11388); assay: Inhibition of human topoisomerase-2 alpha assessed as reduction in enzyme-mediated kinetoplast DNA decatenation at 100 uM incubated for 30 mins by ethidium bromide staining based agarose gel electrophoresis method
# Method in brief: (§3)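 Reactions with 2–4 units purified human topoisomerase II and 150 ng kDNA were set up on ice. Buffer was Tris-HCl pH 8 with NaCl, MgCl₂, DTT, BSA and ATP, and drug was 100 µM. Incubation was 30 min at 37 °C, then SDS and proteinase K for 15 min. Products were resolved on 1% agarose with ethidium bromide, visualized under UV and quantified.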
# A549 [7] = assay: Induction of ROS generation in human A549 cells at 1 to 25 uM incubated for 24 hrs by DHE staining based assay; assay type: functional, cell-based
# Method in brief: (§4)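 Cells were seeded in DMEM/10% FBS at 8000 per well and treated for 24 h. They were washed with PBS, stained with DHE for 30 min at 37 °C and washed with ice-cold PBS. Fluorescence OD was then read on a microplate reader.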
# HepG2 [8] = assay: Induction of ROS generation in human HepG2 cells at 1 to 25 uM incubated for 24 hrs by DHE staining based assay; assay type: functional, cell-based; method in brief: as §4
# [9] = target: T2, DNA topoisomerase 1 (Homo sapiens) (UniProt P11387); assay: Inhibition of human topoisomerase-1 assessed as reduction in enzyme-mediated DNA relaxation at 100 uM incubated for 30 mins by ethidium bromide staining based agarose gel electrophoresis method
# T2 sequence (whole entry): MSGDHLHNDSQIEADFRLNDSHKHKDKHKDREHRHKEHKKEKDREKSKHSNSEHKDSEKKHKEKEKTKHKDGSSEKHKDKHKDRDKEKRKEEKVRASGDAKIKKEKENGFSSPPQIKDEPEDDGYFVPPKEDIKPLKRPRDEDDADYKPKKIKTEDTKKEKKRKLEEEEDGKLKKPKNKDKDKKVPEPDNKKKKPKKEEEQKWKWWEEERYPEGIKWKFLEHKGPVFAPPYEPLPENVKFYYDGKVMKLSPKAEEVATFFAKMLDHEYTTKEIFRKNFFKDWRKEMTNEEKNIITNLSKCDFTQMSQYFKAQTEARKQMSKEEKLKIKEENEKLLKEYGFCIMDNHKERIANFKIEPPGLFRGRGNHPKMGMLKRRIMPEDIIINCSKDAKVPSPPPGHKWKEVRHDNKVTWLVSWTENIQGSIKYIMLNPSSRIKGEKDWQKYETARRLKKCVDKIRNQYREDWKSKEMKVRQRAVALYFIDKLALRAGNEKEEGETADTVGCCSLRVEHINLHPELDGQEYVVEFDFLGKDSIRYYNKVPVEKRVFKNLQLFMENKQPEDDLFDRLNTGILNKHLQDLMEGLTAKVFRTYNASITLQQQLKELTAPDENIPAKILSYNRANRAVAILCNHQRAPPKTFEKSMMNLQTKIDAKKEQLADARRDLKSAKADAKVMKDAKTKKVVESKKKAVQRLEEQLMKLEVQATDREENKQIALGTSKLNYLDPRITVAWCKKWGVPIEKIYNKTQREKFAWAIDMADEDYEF
# Method in brief: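 Purified human Topo I was used with 250 ng supercoiled DNA. Buffer was Tris-HCl pH 7.9 with EDTA, NaCl, BSA, spermidine and glycerol. Compound was 100 µM in DMSO, with 30 min incubation at 37 °C. Reactions were stopped with SDS and proteinase K at 70 °C for 15 min. Products were run on 1% agarose in TAE.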
# [10] = target: T1, DNA topoisomerase 2-alpha; assay: Inhibition of human topoisomerase-2 alpha assessed as reduction in enzyme-mediated kinetoplast DNA decatenation incubated for 30 mins by ethidium bromide staining based agarose gel electrophoresis method; method in brief: as §3
# NCI-H460 [11] = assay: Induction of ROS generation in human H460 cells at 1 to 25 uM incubated for 24 hrs by DHE staining based assay; assay type: functional, cell-based; method in brief: as §4
# NCI-H460 [12] = assay: Induction of mitochondrial membrane depolarization in human H460 cells at 1 to 25 uM incubated for 24 hrs by JC1 staining based assay; assay type: functional, cell-based; method in brief: as §2
# T1 sequence (P11388 whole entry): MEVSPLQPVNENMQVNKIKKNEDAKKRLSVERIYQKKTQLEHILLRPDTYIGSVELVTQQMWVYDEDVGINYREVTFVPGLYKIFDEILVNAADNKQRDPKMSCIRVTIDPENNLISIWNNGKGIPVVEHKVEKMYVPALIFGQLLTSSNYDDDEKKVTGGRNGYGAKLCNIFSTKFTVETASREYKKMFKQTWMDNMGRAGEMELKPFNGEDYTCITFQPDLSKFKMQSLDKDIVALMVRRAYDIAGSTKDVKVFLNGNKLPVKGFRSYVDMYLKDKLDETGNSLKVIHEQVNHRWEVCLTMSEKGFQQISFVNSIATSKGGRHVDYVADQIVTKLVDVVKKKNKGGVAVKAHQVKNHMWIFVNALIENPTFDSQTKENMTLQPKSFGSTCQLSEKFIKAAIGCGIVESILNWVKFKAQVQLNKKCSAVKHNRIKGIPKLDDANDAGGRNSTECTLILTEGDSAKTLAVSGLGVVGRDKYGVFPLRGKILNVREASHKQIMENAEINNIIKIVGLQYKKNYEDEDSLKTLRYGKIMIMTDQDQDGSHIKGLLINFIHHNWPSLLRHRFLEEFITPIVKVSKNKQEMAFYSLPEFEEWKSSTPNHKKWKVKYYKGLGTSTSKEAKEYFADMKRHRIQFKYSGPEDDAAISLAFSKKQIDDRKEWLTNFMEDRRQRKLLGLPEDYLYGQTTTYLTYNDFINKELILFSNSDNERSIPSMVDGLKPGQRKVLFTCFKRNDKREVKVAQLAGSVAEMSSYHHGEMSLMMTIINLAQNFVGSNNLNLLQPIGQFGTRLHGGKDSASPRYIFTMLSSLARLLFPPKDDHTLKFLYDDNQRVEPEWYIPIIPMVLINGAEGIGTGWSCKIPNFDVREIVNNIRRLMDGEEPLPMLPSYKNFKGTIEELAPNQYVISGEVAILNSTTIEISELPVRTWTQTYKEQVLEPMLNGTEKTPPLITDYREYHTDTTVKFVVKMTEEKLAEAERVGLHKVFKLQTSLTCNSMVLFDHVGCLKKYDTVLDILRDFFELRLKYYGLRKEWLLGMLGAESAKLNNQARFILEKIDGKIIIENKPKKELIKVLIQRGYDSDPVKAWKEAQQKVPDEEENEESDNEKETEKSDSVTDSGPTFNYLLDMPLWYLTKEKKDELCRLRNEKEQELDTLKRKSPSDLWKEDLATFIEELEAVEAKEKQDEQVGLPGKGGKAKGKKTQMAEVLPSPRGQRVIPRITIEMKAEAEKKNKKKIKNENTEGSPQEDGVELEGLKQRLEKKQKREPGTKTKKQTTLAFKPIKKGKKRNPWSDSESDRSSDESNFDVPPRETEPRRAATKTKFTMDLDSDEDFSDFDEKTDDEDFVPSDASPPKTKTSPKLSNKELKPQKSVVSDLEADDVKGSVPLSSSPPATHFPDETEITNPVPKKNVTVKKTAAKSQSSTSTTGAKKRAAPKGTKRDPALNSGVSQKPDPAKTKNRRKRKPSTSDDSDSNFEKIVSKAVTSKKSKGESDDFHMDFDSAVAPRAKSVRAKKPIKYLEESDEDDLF
IC50 (A549 [1]) [µM],IC50 (HepG2 [2]) [µM],inhibition [6],inhibition [9],IC50 [10] [µM],Compound,IC50 [3] [µM],Activity (PBMC),Activity (HepG2 [4]),Activity (A549 [5]),Activity (A549 [7]),Activity (HepG2 [8]),Activity (NCI-H460 [11]),Activity (NCI-H460 [12])
35.1,38.2,,,,N#Cc1ncn(Cc2ccccc2Cl)c1/N=C/c1ccc(O)cc1,> 40,Non-toxic,,,,,,
30.8,31,,,,N#Cc1ncn(Cc2ccccc2Cl)c1/N=C/c1ccc(Cl)cc1,28.1,Non-toxic,,,,,,
39,> 40,,,,COc1cc(/C=N/c2c(C#N)ncn2Cc2ccccc2Cl)ccc1O,,Non-toxic,,,,,,
7.5,12,Active,inactive,34.9,N#Cc1ncn(Cc2ccccc2Cl)c1/N=C/c1cc(Cl)cc(Cl)c1O,11.2,Non-toxic,Active,Active,Dose-dependent effect,Dose-dependent effect,Dose-dependent effect,Active
10.9,15,Active,,,N#Cc1ncn(Cc2ccccc2Cl)c1/N=C/c1c[nH]c2ccccc12,14.6,Non-toxic,,,,,,
18,20,,,,COc1ccc(OC)c(/C=N/c2c(C#N)ncn2Cc2ccccc2Cl)c1,28.3,Non-toxic,,,,,,
> 50,> 50,,,,COc1ccc(/C=N/c2c(C#N)ncn2Cc2ccccc2Cl)cc1OC,,Non-toxic,,,,,,
37,40,,,,N#Cc1ncn(Cc2ccccc2Cl)c1/N=C/c1ccccc1[N+](=O)[O-],,Non-toxic,,,,,,

Compound,IC50 (A549 [1]) [µM],IC50 (HepG2 [2]) [µM],inhibition [6],inhibition [9],IC50 [10] [µM],IC50 [3] [µM],Activity (PBMC),Activity (HepG2 [4]),Activity (A549 [5]),Activity (A549 [7]),Activity (HepG2 [8]),Activity (NCI-H460 [11]),Activity (NCI-H460 [12])
COc1cc([C@@H]2c3cc4c(cc3[C@@H](O[C@@H]3O[C@@H]5CO[C@@H](C)O[C@H]5[C@H](O)[C@H]3O)[C@H]3COC(=O)[C@H]23)OCO4)cc(OC)c1O [ETOPOSIDE],18.2,20.9,Active,,,> 30,Non-toxic,,,,,,
